Source: ChEMBL document CHEMBL3085685, “In vitro and in vivo antileishmanial and trypanocidal studies of new N-benzene- and N-naphthalenesulfonamide derivatives” (J Med Chem, 2013)
Active and inactive are the calls of the source. The rule behind the calls is not given here.

Columns and labels:
Leishmania braziliensis = assay: Leishmanicidal activity against extracellular promastigote stage of Leishmania braziliensis 2903 assessed as reduction of parasite load after 48 hrs by resazurin dye-based fluorometric analysis; assay type: functional, organism-based
Procedure, shortened: (§1)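 Log-phase promastigotes cultured in Schneider's medium with 20% heat-inactivated FBS at 26 °C, 2.5 × 10^5 per well. DMSO-dissolved compounds added as 2-fold serial dilutions, final DMSO ≤0.2% (v/v), 48 h at 26 °C. Growth read by 2.5 mM resazurin stock, fluorescence 535/590 nm. Triplicate; IC50 by probit analysis.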

Leishmania infantum [1] = assay: Leishmanicidal activity against extracellular promastigote stage of Leishmania infantum MCAN/ES/96/BCN150 assessed as reduction of parasite load after 48 hrs by resazurin dye-based fluorometric analysis; assay type: functional, organism-based; procedure, shortened: as §1
[2] = Cytotoxicity against mouse J774 cells assessed as reduction of cell viability after 24 hrs by resazurin dye-based fluorometric analysis
Procedure, shortened: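 J774 macrophages in RPMI 1640 with 10% heat-inactivated FBS, seeded at 5 × 10^4 cells/well and attached 24 h at 37 °C, 5% CO2. Medium swapped for drug dilutions for 24 h. Then 2.5 mM resazurin stock added for 3 h, fluorescence read at 535 nm excitation / 590 nm emission. Triplicate; CC50 from probit analysis.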

Leishmania guyanensis = assay: Leishmanicidal activity against extracellular promastigote stage of Leishmania guyanensis 141/93 assessed as reduction of parasite load after 48 hrs by resazurin dye-based fluorometric analysis; assay type: functional, organism-based; procedure, shortened: as §1
Leishmania amazonensis [3] = assay: Leishmanicidal activity against extracellular promastigote stage of Leishmania amazonensis MHOM/Br/79/Maria assessed as reduction of parasite load after 48 hrs by resazurin dye-based fluorometric analysis; assay type: functional, organism-based; procedure, shortened: as §1
Trypanosoma cruzi [4] = assay: Trypanocidal activity against extracellular epimastigote stage of Trypanosoma cruzi CL-B5 assessed as reduction of parasite load after 72 hrs by CPRG-based colorimetric analysis
Leishmania amazonensis [5] = assay: Leishmanicidal activity against intracellular amastigote stage of Leishmania amazonensis MHOM/Br/79/Maria infected in mouse J774 cells assessed as reduction of parasite load after 48 hrs by resazurin dye-based fluorometric analysis; assay type: functional, organism-based
Procedure, shortened: (§2)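 J774 macrophages (5 × 10^4/well) infected with stationary promastigotes at 1:10, 24 h at 33 °C then 24 h at 37 °C, 5% CO2, and washed free of promastigotes. Then 2-fold serial dilutions in triplicate for 48 h at 37 °C. Cells lysed with RPMI with 0.048% HEPES and 0.006% SDS, transformed in Schneider's 3 days at 26 °C, resazurin 3 h, fluorescence 535/590 nm.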

Trypanosoma cruzi [6] = assay: Trypanocidal activity against bloodstream trypomastigote stage of Trypanosoma cruzi Y infected in BALB/c mouse assessed as reduction of survival rate at 10 mg/kg/day, ip qd administered for 5 days measured daily until day 30 post-infection; assay type: functional, organism-based
Procedure, shortened: (§3)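 Female BALB/c mice (20–24 g) infected ip with 10^4 Y-strain bloodstream trypomastigotes; only parasitemic animals used. Compounds dissolved in DMSO, freshly diluted in propylene glycol, given ip at 10 mg/kg/day for 5 days from 5 dpi, with an untreated group. Parasitemia counted by Pizzi–Brener in 5 μL tail blood at 5, 8, 10 dpi; mortality checked daily to 30 dpi.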

Trypanosoma cruzi [7] = assay: Trypanocidal activity against bloodstream trypomastigote stage of Trypanosoma cruzi Y infected in BALB/c mouse assessed as reduction of parasitemia at 10 mg/kg/day, ip qd administered for 5 days measured on day 10 post-infection by microscopic analysis relative to control; assay type: functional; set-up: scale not given: the % may be the effect or the level left; conditions: route intraperitoneal; procedure, shortened: as §3
Trypanosoma cruzi [8] = assay: Trypanocidal activity against bloodstream trypomastigote stage of Trypanosoma cruzi Y infected in BALB/c mouse assessed as reduction of parasitemia at 10 mg/kg/day, ip qd administered for 3 days measured on day 8 post-infection by microscopic analysis relative to control; assay type: functional; set-up: scale not given: the % may be the effect or the level left; conditions: route intraperitoneal; procedure, shortened: as §3
Trypanosoma cruzi [9] = assay: Trypanocidal activity against intracellular amastigote stage of Trypanosoma cruzi CL-B5 infected in mouse NCTC-929 cells assessed as reduction of parasite load after 7 days by CPRG-based colorimetric analysis; conditions: Trypanosoma cruzi, CL-B5, NCTC-929, 168 h; read-out: IC50
[10] = Cytotoxicity against mouse NCTC-929 cells assessed as reduction of cell viability after 24 hrs by resazurin dye-based […]
Procedure, shortened: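 NCTC clone 929 fibroblasts in DMEM with 10% FBS and 2 mM L-glutamine, plated at 3 × 10^4 cells/well and grown overnight at 37 °C, 5% CO2. Compounds in fresh medium for 24 h, then 2 mM resazurin solution added for 3 h. Absorbance read at 570 and 595 nm; CC50 taken as 50% viability loss versus untreated cells, by probit analysis.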

Leishmania infantum [11] = assay: Leishmanicidal activity against intracellular amastigote stage of Leishmania infantum MCAN/ES/96/BCN150 infected in mouse J774 cells assessed as reduction of parasite load after 48 hrs by resazurin dye-based fluorometric analysis; assay type: functional, organism-based; procedure, shortened: as §2
[12] = Selectivity index, ratio of CC50 for mouse NCTC-929 cells to IC50 for extracellular epimastigote stage of Trypanosoma cruzi CL-B5; assay type: functional
[13] = Leishmania braziliensis, 2903, 48 h, read-out: IC50
[14] = Leishmania infantum, MCAN/ES/96/BCN150, 48 h, read-out: IC50
[15] = Leishmania guyanensis, 141/93, 48 h, read-out: IC50
[16] = Leishmania amazonensis, MHOM/Br/79/Maria, 48 h, read-out: IC50
[17] = Trypanosoma cruzi, CL-B5, 72 h, read-out: IC50

Row | Compound | IC50 (Leishmania braziliensis; [13]) | IC50 (Leishmania infantum [1]; [14]) | CC50 at 24 h [2] | IC50 (Leishmania guyanensis; [15]) | IC50 (Leishmania amazonensis [3]; [16]) | further results
1 | Cc1cc2cc(NS(=O)(=O)c3ccc([N+](=O)[O-])cc3)ccc2[nH]1 | 16.8 µM | 35.2 µM | 132 µM | 19.6 µM | 15.8 µM | –
2 | O=[N+]([O-])c1ccc(S(=O)(=O)Nc2ccc3nccnc3c2)cc1 | 60.8 µM | 81.7 µM | ≥ 300 µM | 101 µM | 198 µM | IC50 (Trypanosoma cruzi [4]): Not Active
3 | O=[N+]([O-])c1ccc(S(=O)(=O)Nc2ncccn2)cc1 | 48.8 µM | 76.4 µM | ≥ 300 µM | 46.4 µM | 68.6 µM | IC50 (Trypanosoma cruzi [4]; [17]): 156 µM
4 | O=S(=O)(Nc1ccc2nccnc2c1)c1ccc(Cl)cc1 | 80.9 µM | 51.5 µM | 23.8 µM | 25.9 µM | 46.2 µM | –
5 | O=[N+]([O-])c1ccc(S(=O)(=O)Nc2ccc3[nH]ncc3c2)cc1 | 80.8 µM | 61.3 µM | 133 µM | 140 µM | 66.7 µM | –
6 | O=[N+]([O-])c1ccc(S(=O)(=O)Nc2ccc3cn[nH]c3c2)cc1 | 21.7 µM | 43.3 µM | ≥ 300 µM | 48.1 µM | 60.3 µM | IC50 (Trypanosoma cruzi [4]): Not Active
7 | Cc1cc2cc(NS(=O)(=O)c3ccc(F)cc3)ccc2[nH]1 | 42.7 µM | 34.5 µM | 40.4 µM | 117 µM | 12.5 µM | –
8 | O=[N+]([O-])c1ccc(S(=O)(=O)Nc2ccc3ncsc3c2)cc1 | 31 µM | 85.5 µM | ≥ 300 µM | 53.7 µM | 89.6 µM | IC50 (Trypanosoma cruzi [4]): Not Active
9 | O=[N+]([O-])c1ccc(S(=O)(=O)Nc2cnccn2)cc1 | 61.5 µM | – | ≥ 300 µM | 84.2 µM | – | IC50 (Leishmania amazonensis [5]; j774): Not Active; Activity (Trypanosoma cruzi [6]): inactive; Activity (Trypanosoma cruzi [7]): 57%; Activity (Trypanosoma cruzi [8]): 14%; IC50 (Trypanosoma cruzi [4]; [17]): 76.1 µM; IC50 (Trypanosoma cruzi [9]): 224 µM; IC50 (Leishmania amazonensis [3]): Not Active; CC50 at 24 h [10]: 317 µM; IC50 (Leishmania infantum [11]; j774): Not Active; Ratio CC50/IC50 [12]: >4.7
10 | Cc1cc2cc(NS(=O)(=O)c3cccc4ccccc34)ccc2[nH]1 | 11.6 µM | 11.9 µM | 24.6 µM | 13.6 µM | 7.4 µM | –
11 | O=S(=O)(Nc1nccc2ccccc12)c1ccccc1 | 162 µM | – | ≥ 300 µM | 93.5 µM | 93.5 µM | IC50 (Leishmania infantum [1]): Not Active
12 | O=S(=O)(c1cccc2ccccc12)N1CCc2ccccc2C1 | – | – | ≥ 300 µM | – | – | IC50 (Leishmania braziliensis): Not Active; IC50 (Leishmania infantum [1]): Not Active; IC50 (Trypanosoma cruzi [4]; [17]): 114 µM; IC50 (Leishmania guyanensis): Not Active; IC50 (Leishmania amazonensis [3]): Not Active; CC50 at 24 h [10]: > 310 µM
13 | O=[N+]([O-])c1ccc(S(=O)(=O)Nc2nccc3ccccc23)cc1 | 42.5 µM | 39.5 µM | 41.3 µM | 24.6 µM | 27 µM | IC50 (Trypanosoma cruzi [4]; [17]): 136 µM
14 | O=C(Cn1ccnc1[N+](=O)[O-])NCc1ccccc1 [BENZNIDAZOLE] | – | – | ≥ 300 µM | – | – | CC50 at 24 h [10]: > 194 µM
15 | O=S(=O)(Nc1ccc2nccnc2c1)c1ccc(F)cc1 | 13.4 µM | 33.4 µM | 43.9 µM | 29.8 µM | 14.2 µM | –
16 | O=S(=O)(Nc1ccc2[nH]ncc2c1)c1cccc2ccccc12 | 39.7 µM | 37.3 µM | 30 µM | 52.8 µM | 37.7 µM | –
17 | O=S(=O)(Nc1nccc2ccccc12)c1ccc(Cl)cc1 | 37 µM | 51.4 µM | ≥ 300 µM | 4.3 µM | 82.8 µM | IC50 (Trypanosoma cruzi [4]): Not Active
18 | CC1CCCN(S(=O)(=O)c2ccccc2)C1 (configuration not stated) | 115 µM | 112 µM | ≥ 300 µM | 54.3 µM | 40.9 µM | IC50 (Trypanosoma cruzi [4]): Not Active
19 | O=S(=O)(Nc1cccc2cnccc12)c1ccc(Cl)cc1 | 29.8 µM | 21 µM | 60.8 µM | 22.6 µM | 8.4 µM | –
20 | O=S(=O)(Nc1ccc2[nH]ncc2c1)c1ccc(F)cc1 | 86.6 µM | 65.4 µM | ≥ 300 µM | 102 µM | 116 µM | IC50 (Trypanosoma cruzi [4]): Not Active
21 | CCCCCCCCCCCCCCCCOP(=O)([O-])OCC[N+](C)(C)C [MILTEFOSINE] | 7.6 µM | 17.6 µM | 136 µM | 44.6 µM | 34.1 µM | IC50 (Leishmania amazonensis [5]; Leishmania amazonensis, MHOM/Br/79/Maria, J774, 48 h, read-out: IC50): 20.9 µM; IC50 (Leishmania infantum [11]; Leishmania infantum, MCAN/ES/96/BCN150, J774, 48 h, read-out: IC50): 23.7 µM
22 | Cc1cc2cc(NS(=O)(=O)c3ccc(Cl)cc3)ccc2[nH]1 | 23 µM | 12.4 µM | 195 µM | 10.4 µM | 18.2 µM | –
